Assay results reported in ChEMBL document CHEMBL4308833, “A Thieno[2,3- d]pyrimidine Scaffold Is a Novel Negative Allosteric Modulator of the Dopamine D2 Receptor” (J Med Chem, 2018).

What was measured:
[1] = target: D(2) dopamine receptor (Homo sapiens) (UniProt P14416); assay: (§1) Negative allosteric modulation of recombinant human D2L receptor expressed in Flp-In CHO cells assessed as inhibition of dopamine-induced reduction in forskolin stimulated cAMP accumulation by measuring co-operativity factor preincubated for 30 mins followed by forskolin stimulation and measured after 30 mins by BRET assay; format: functional, cell-based
D(2) dopamine receptor (Homo sapiens), sequence (P14416 whole entry): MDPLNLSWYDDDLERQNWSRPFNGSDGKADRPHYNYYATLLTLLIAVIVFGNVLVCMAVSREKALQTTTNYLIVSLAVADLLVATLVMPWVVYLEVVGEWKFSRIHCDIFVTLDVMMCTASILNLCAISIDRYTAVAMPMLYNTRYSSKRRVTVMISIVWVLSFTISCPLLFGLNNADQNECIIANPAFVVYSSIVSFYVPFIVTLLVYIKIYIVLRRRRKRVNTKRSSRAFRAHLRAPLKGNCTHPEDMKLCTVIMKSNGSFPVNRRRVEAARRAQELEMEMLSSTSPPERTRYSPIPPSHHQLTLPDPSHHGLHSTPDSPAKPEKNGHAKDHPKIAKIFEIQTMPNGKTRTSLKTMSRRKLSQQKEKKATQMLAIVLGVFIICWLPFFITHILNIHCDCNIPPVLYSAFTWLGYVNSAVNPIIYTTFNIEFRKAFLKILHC

[2] = target: D(2) dopamine receptor (Homo sapiens) (UniProt P14416); assay: Displacement of [3H]Raclopride from recombinant human D2L receptor expressed in Flp-In CHO cell membranes assessed as co-operativity factor after 2 to 3 hrs by microbeta counting method
Method in brief: (§2)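 hD2LR FlpIn CHO membrane homogenate (15 µg protein) was co-incubated with 0.5 nM [3H]raclopride and test compound at 10^-3 to 10^-7 M (half-log dilutions from DMSO stock, in duplicate). Incubation was 2-3 h at 25 °C in HEPES buffer, pH 7.4. Nonspecific binding was defined with 10 µM haloperidol. Filtration was followed by scintillation counting. KB and cooperativity α were obtained from an allosteric ternary complex model.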

[3] = species on record: Homo sapiens; assay: Selectivity ratio of Kb for recombinant D3 receptor (unknown origin) expressed in Flp-In CHO cell membranes to Kb for recombinant human D2L receptor expressed in Flp-In CHO cell membranes; format: cell-based
[4] = target: D(2) dopamine receptor (Homo sapiens) (UniProt P14416); assay: Allosteric modulation of recombinant human D2L receptor expressed in Flp-In CHO cell membranes assessed as dissociation half life for [3H]Raclopride in presence of haloperidol after 2 to 3 hrs by microbeta counting method (reference value: 49.2 min); format: cell-based
Method in brief: (§3)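 Membranes from FlpIn CHO cells stably expressing hD2LR were incubated with 0.5 nM [3H]raclopride for 60 min in HEPES/NaCl/MgCl2/EGTA/EDTA buffer, pH 7.4, at 25 °C. Dissociation was then started by adding 10 µM haloperidol, with or without modulator. Bound radioactivity was collected by filtration and scintillation counting. Curves were fitted for koff, and t1/2 = 0.6931/koff.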

[5] = target: D(2) dopamine receptor (Homo sapiens) (UniProt P14416); assay: as §1, with “modulation of dopamine efficacy” for “co-operativity factor”; format: functional, cell-based
[6] = target: D(2) dopamine receptor (Homo sapiens) (UniProt P14416); assay: Negative allosteric modulation of recombinant human D2L receptor expressed in Flp-In CHO cells assessed as inhibition of dopamine-induced reduction in forskolin stimulated cAMP accumulation preincubated for 30 mins followed by forskolin stimulation and measured after 30 mins by BRET assay; format: functional, cell-based
[7] = target: D(3) dopamine receptor (Homo sapiens) (UniProt P35462); assay: Displacement of [3H]Raclopride from recombinant D3 receptor (unknown origin) expressed in Flp-In CHO cell membranes after 2 to 3 hrs by microbeta counting method
D(3) dopamine receptor (Homo sapiens), sequence (P35462 whole entry): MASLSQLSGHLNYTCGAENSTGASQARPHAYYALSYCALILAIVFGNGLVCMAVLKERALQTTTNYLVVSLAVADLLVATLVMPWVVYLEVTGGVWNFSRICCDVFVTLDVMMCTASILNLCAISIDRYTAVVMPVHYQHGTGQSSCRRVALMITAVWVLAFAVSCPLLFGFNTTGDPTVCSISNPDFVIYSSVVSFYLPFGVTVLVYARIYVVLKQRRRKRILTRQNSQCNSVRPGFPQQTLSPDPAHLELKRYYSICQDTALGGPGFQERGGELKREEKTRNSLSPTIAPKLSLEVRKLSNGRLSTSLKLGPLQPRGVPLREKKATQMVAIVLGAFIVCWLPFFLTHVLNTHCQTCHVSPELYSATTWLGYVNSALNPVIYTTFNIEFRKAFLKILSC
Method in brief: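 In FlpIn CHO membranes expressing hD3R, compound was tested for displacement of [3H]raclopride in equilibrium binding. Competition curves were fitted with an allosteric ternary complex model to give KB and the net cooperativity factor with [3H]raclopride. Data are at least three independent experiments in duplicate.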

[8] = target: D(2) dopamine receptor (Homo sapiens) (UniProt P14416); assay: Displacement of [3H]Raclopride from recombinant human D2L receptor expressed in Flp-In CHO cell membranes after 2 to 3 hrs by microbeta counting method; method in brief: as §2
[9] = target: D(2) dopamine receptor (Homo sapiens) (UniProt P14416); assay: Allosteric modulation of recombinant human D2L receptor expressed in Flp-In CHO cell membranes assessed as dissociation of [3H]Raclopride in presence of haloperidol after 2 to 3 hrs by microbeta counting method (reference value: 0.014 +/- 0.001 /min); format: cell-based; method in brief: as §3

Activity [1]: 0.68
log(activity) [1]: -0.17
Activity [2]: 0.23
log(activity) [2]: -0.64
T1/2 [4]: 18.2 min
Activity [5]: 0.08
log(activity) [5]: -1.1
Kb [6]: 0.662 µM
pKb [6]: 6.18
pKb [7]: 3.85
Kb [8]: 6 µM
pKb [8]: 5.22
K [9]: 0.038 min⁻¹
Structure (SMILES): CCN(CC)c1nc(CN2CCOCC2)nc2sc3c(c12)CCCC3
Selectivity ratio [3]: 23
